Source: the RNAGym collection of RNA variant scans (doi:10.1038/nmeth.2970)

B1: GFP aptamer (parent)
chain: GCUUCUGGACUGCGAUGGGAGCACGAAACGUCGUGGCGCAAUUGGGUGGGGAAAGUCCUUAAAAGAGGGCCACCACAGAAGC

Variants of: B1
Test: HiTS-RAP
Conditions: with EGFP
Procedure, shortened: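 Aptamer DNA templates carrying a T7 promoter and ter site were sequenced on an Illumina GAIIx flowcell, then transcribed in situ by T7 RNA polymerase and halted by GST-Tus (30 minutes, 37°C). Clusters were imaged after 30-minute room-temperature equilibration with EGFP-mOrange at 0.04 nM to 625 nM in fivefold steps. Intensities were decay-corrected, normalised to sequencing intensity and averaged per sequence. Kd came from weighted Hill fits per lane, geometrically averaged over three lanes, with non-rising sequences set to 125 nM.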

C73A and C73U are within 1.5-fold of each other in Kd: 8.52 nM for the first, 6.59 nM for the second.

C73G and A61C are within 1.5-fold of each other in Kd: 7.26 nM for the first, 5.03 nM for the second.

A61G and A61U are within 1.5-fold of each other in Kd: 3.47 nM for the first, 4.9 nM for the second.

First: G65C
Second: G65A
The Kd of the first is 2.8-fold higher: 35.3 nM for the first, 12.4 nM for the second.

Compared with G65U, A66U is lower in Kd: no less than 125 nM for the first, 8.88 nM for the second. The second binds more tightly here.

Going from A66G to A64U, the Kd rises from 11.2 nM to no less than 125 nM. The first binds more tightly here.

A64C and A64G cannot be ordered by Kd: no less than 125 nM for the first, no less than 125 nM for the second.

Going from U59G to U59C, the Kd rises from 6.85 nM to 16.6 nM (2.4-fold).

U59A and A72G C74U are within 1.5-fold of each other in Kd: 10.1 nM for the first, 7.35 nM for the second.

G67C and G67U are within 1.5-fold of each other in Kd: 11.8 nM for the first, 9.04 nM for the second.

First: G67A
Second: G68C
The Kd of the first is 3.9-fold lower: 14.2 nM for the first, 55.4 nM for the second. The first binds more tightly here.

Going from G68U to G68A, the Kd rises from 15.9 nM to 27.5 nM (1.7-fold).

Going from A80U to A80G, the Kd falls from 6.99 nM to 3.57 nM (2-fold).

Compared with A80C, A62C is 3-fold lower in Kd: 12.1 nM for the first, 4 nM for the second.

A62G and A62U are within 1.5-fold of each other in Kd: 3.54 nM for the first, 3.36 nM for the second.

A72G C73U and C73U C74U are within 1.5-fold of each other in Kd: 8.64 nM for the first, 7.64 nM for the second.

Going from G78C to G78A, the Kd falls from 43.8 nM to 13.2 nM (3.3-fold). The second binds more tightly here.

Compared with G78U, U60A is 3.6-fold lower in Kd: 6.2 nM for the first, 1.71 nM for the second. The second binds more tightly here.

First: U60C
Second: U60G
The Kd of the first is 3.1-fold higher: 16.6 nM for the first, 5.38 nM for the second. The second binds more tightly here.

First: A79G
Second: A79U
The Kd of the first is 1.7-fold lower: 4.31 nM for the first, 7.52 nM for the second.

First: A79C
Second: A75G
The Kd of the first is 1.9-fold higher: 18.6 nM for the first, 9.8 nM for the second.

A75U and A75C are within 1.5-fold of each other in Kd: 26.3 nM for the first, 26.6 nM for the second.

Compared with U59C A77G, C82A is 4-fold higher in Kd: 0.842 nM for the first, 3.36 nM for the second. The first binds more tightly here.

First: C82U
Second: C82G
The Kd of the first is 2.4-fold lower: 4.16 nM for the first, 10.1 nM for the second.

Going from C70U to C70G, the Kd rises from 7.23 nM to 43.1 nM (6-fold).

Compared with C70A, A75G A79G is 12-fold lower in Kd: 79.2 nM for the first, 6.58 nM for the second.

First: C71A
Second: C71U
The Kd of the first is higher: no less than 125 nM for the first, 14.5 nM for the second.

First: C71G
Second: A63U
The Kd of the first is lower: 37.3 nM for the first, no less than 125 nM for the second.

First: A63G
Second: A63C
The Kd of the first is lower: 8.55 nM for the first, no less than 125 nM for the second.

First: A72U
Second: A72C
The Kd of the first is lower: 17.7 nM for the first, no less than 125 nM for the second.

Going from A72G to A75G A77G, the Kd rises from 3.33 nM to 6.48 nM (1.9-fold). The first binds more tightly here.

Going from C58U C74U to A77C, the Kd rises from 5.94 nM to 15.3 nM (2.6-fold).

Compared with A77G, A77U is 2.3-fold higher in Kd: 4.77 nM for the first, 10.8 nM for the second.

First: G81C
Second: G81A
The Kd of the first is 2.6-fold higher: 14.1 nM for the first, 5.44 nM for the second. The second binds more tightly here.

First: G81U
Second: C74A
The Kd of the first is 6.4-fold lower: 4.53 nM for the first, 28.9 nM for the second. The first binds more tightly here.

Compared with C74U, C74G is 2.3-fold higher in Kd: 6.27 nM for the first, 14.5 nM for the second.

Going from C76A to C76G, the Kd rises from 13.6 nM to 28.8 nM (2.1-fold).

Compared with C76U, A66G C74U is 3-fold lower in Kd: 37.1 nM for the first, 12.3 nM for the second. The second binds more tightly here.

First: G69A
Second: G69U
The Kd of the first is higher: no less than 125 nM for the first, 3.44 nM for the second. The second binds more tightly here.

In the case of G69C, the Kd is reported as no less than 125 nM.
